Measurements as given in PMC3700226 (Organic & Biomolecular Chemistry, 2012).

Assays:
HT1080 cells [1] = experiment: Luminescent cell viability assay; assay type: cell-based, human; conditions: ratio of 72 h IC50 values, WI-38 = 1.0
In short: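 HeLa, HT1080, U2OS and WI-38 cells were grown in DMEM with 10% FCS. Cells were plated at 4000 per well and left 24 h, then serially diluted test compound (0–40 μM) was added. Viability was read by CellTiter-Glo luminescence after 72 h, 20 min after reagent addition at rt, in triplicate. IC50 values were determined separately for HT1080 and for WI-38.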

HT1080 cells [2] = experiment: β-Galactosidase senescence assay; assay type: cell-based, human; conditions: HT1080, 8 days of incubation at respective IC50
In short: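 HT1080 cells were treated 4 d with test compound at its IC50, or untreated, then reseeded at 4000 per chamber-slide well for another 4 d of treatment. Cells were fixed in 2% formaldehyde/0.2% glutaraldehyde for 15 min. They were stained 16 h at 37 °C with 1 mg ml−1 X-gal in pH 6.0 citrate/phosphate buffer containing ferro/ferricyanide for senescence-associated β-galactosidase.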

[3] = test system: telomeric 3′ G-overhang in HT1080 cells; experiment: Non-denaturing hybridization assay of telomeric G-overhang; assay type: cell-based, human; conditions: HT1080, respective IC50, time course of 12 days
[4] = test system: HeLa, HT1080, U2OS and WI-38 cells; experiment: Luminescent cell viability assay, panel of four human cell lines; assay type: cell-based; conditions: 3 days of exposure; concentrations up to 40 µM
[5] = test system: human telomeric G-quadruplex-forming sequence (H-Telo); experiment: FRET-melting assay, H-Telo; assay type: binding; conditions: 1 µM compound, 200 nM oligonucleotide, 60 mM potassium cacodylate pH 7.4
In short: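 Dual FAM/TAMRA-labelled H-Telo oligonucleotide was annealed at 400 nM (94 °C for 10 min, then cooled to rt at 0.1 °C min−1). It was mixed with test compound in 60 mM potassium cacodylate, pH 7.4, at 200 nM final oligonucleotide. Fluorescence was read with excitation at 483 nm and emission at 533 nm. Melting-temperature shift was measured in triplicate.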

HT1080 cells [6] = experiment: Long-term growth assay; assay type: cell-based, human; conditions: HT1080, incubated at respective IC50 over 30 days
In short: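 HT1080 cells were seeded at 300000 per T-25 flask with test compound at its IC50, or untreated. Every 3–4 days cells were split, counted with a haemocytometer and reseeded at 300000. Population doublings were calculated as PD = ln(n1/n2)/ln2 and run in triplicate. Dead cells were counted at each time point by trypan blue exclusion.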

## NCCOc1cc(C(=O)Nc2cc(OCCN)c3ccccc3n2)nc(C(=O)Nc2cc(OCCN)c3ccccc3n2)c1 [Compound 1, pyridostatin]
HT1080 cells [1]
  Selectivity ratio HT1080 over WI-38: 18.5

## NCCOc1cc(C(=O)Nc2cc(OCCN3CCCC3)c3ccccc3n2)nc(C(=O)Nc2cc(OCCN3CCCC3)c3ccccc3n2)c1 [Compound 9]
HT1080 cells [2]
  Senescent cells (β-galactosidase staining): presence of senescent cells

## O=C(Nc1cc(OCCN2CCCC2)c2ccccc2n1)c1cc(OCCN2CCCC2)cc(C(=O)Nc2cc(OCCN3CCCC3)c3ccccc3n2)n1 [Compound 10]
HT1080 cells [2]
  Senescent cells (β-galactosidase staining): presence of senescent cells
[3]
  Kinetics of G-overhang degradation (in words): most potent to induce an early effect

## COc1cc(C(=O)Nc2cc(OC)c3ccccc3n2)nc(C(=O)Nc2cc(OC)c3ccccc3n2)c1 [Compound 14]
[4]
  Growth inhibition against the panel of cell lines (in words): did not exhibit growth inhibitory properties

## O=C(Nc1cc(OCCN2CCCC2)c2ccccc2n1)c1cc(Cl)cc(C(=O)Nc2cc(OCCN3CCCC3)c3ccccc3n2)n1 [Compound 17]
HT1080 cells [2]
  Senescent cells (β-galactosidase staining): presence of senescent cells
[3]
  Kinetics of G-overhang degradation (in words): most potent to induce an early effect

## NCCOc1cc(NC(=O)c2cc(OCc3ccc(F)cc3)cc(C(=O)Nc3cc(OCCN)c4ccccc4n3)n2)nc2ccccc12 [Compound 20]
[5]
  FRET ΔTm, H-Telo: 8.8 K
HT1080 cells [6]
  Exposure time after which flattening of the population doubling curve started: 19 days

## O=C(Nc1cc(OCCN2CCCC2)c2ccccc2n1)c1cc(OCc2ccc(F)cc2)cc(C(=O)Nc2cc(OCCN3CCCC3)c3ccccc3n2)n1 [Compound 21]
[5]
  FRET ΔTm, H-Telo: 4.3 K
